The source made the active and inactive calls. The rule behind the calls is not given here.
Tests used:
[1] = test system: MCF7; assay: Cytotoxicity against human MCF7 cells assessed as reduction in cell viability after 4 hrs by MTT assay; assay type: functional, cell-based
Summary of the method: (§1)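 MTT: 10,000–20,000 cells/well attached for 16 h, then washed twice with serum-free RPMI. Treated with 1–200 µM for 4 h, 3 parallel runs per concentration. MTT added for 2 h; medium partly removed and isopropanol added. A590 read. Viability = (A treated − A doxorubicin)/(A medium − A doxorubicin)×100. Mean of three experiments, triplicate wells each.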

[2] = Cytotoxicity against HEK293 cells assessed as cell viability at 200 uM after 4 hrs by MTT assay relative to control; assay type: cell-based; details: human, read-out: Activity; summary of the method: as §1
[3] = test system: HeLa; assay: Induction of apoptosis in human HeLa cells assessed as viable cells at 1 uM after 12 hrs by annexin-V FITC/propidium iodide staining based flow cytometric analysis relative to control; assay type: functional; details: read-out: Activity
Summary of the method: (§2)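 Cells were grown in DMEM with 10% heat-inactivated FBS at 37 °C and 5% CO₂, then plated at 500,000 cells/well in 24-well plates. They were treated from a DMSO stock (DMSO ≤0.1%) for 8, 12 or 16 h. After a PBS wash, cells were resuspended in binding buffer (10 mM HEPES pH 7.4, 2.5 mM CaCl₂, 140 mM NaCl, 0.1% BSA), stained 40 min with FITC-annexin V, then with PI, and run on the flow cytometer immediately. Values are the mean of three independent experiments.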

[4] = test system: HeLa; assay: Induction of apoptosis in human HeLa cells assessed as late apoptotic cells at 1 uM after 16 hrs by annexin-V FITC/propidium iodide staining based flow cytometric analysis relative to control; assay type: functional; summary of the method: as §2
[5] = test system: MCF7; assay: Induction of nitric oxide production in human MCF7 cells measured over 8 hrs by Griess reaction based assay; assay type: functional, cell-based
Summary of the method: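 Cells seeded at 2×10^6 cells/well for 12 h, then exposed to 1, 5 and 10 μM compound for 8 h at 37 °C. Culture supernatant mixed with Griess reagent (0.002% N-1-naphthyl-ethylenediamine dihydrochloride, 0.5% sulfanilic acid, 14% glacial acetic acid). Nitrite read by absorbance at 550 nm and compared with vehicle group.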

[6] = target: c-Jun N-terminal kinase, JNK (Homo sapiens) (UniProt P45983+P53779+P45984); assay: Activation of JNK phosphorylation in human MCF7 cells assessed as increase in ratio of phosphorylated JNK to total JNK level at 5 uM in presence of JNK inhibitor SP600125 by ELISA; assay type: cell-based
Summary of the method: (§3)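 Cell-based ELISA: HeLa or MCF-7 cells (20×10^3/well) grown overnight at 37 °C, 5% CO2, treated with 5 μM, then fixed and blocked. Probed with rabbit anti-total and anti-phospho P38, JNK or ERK1/2 (1:100), then HRP anti-rabbit IgG. Result is the phospho/total ratio; inhibitor arms use […], […] or SP600125. n=3.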

[7] = target: MAP kinase p38 (Homo sapiens) (UniProt O15264+Q15759+Q16539+P53778); assay: Activation of MAPK p38 phosphorylation in human HeLa cells assessed as increase in ratio of phosphorylated p38 to total p38 level at 5 uM in presence of p38 kinase inhibitor […] by ELISA; assay type: cell-based; summary of the method: as §3

Activity [6]: inactive | Activity [7]: inactive
SMILES: Cn1cc(/C=N\NC(=O)c2cn(C)c3ccc(Br)cc23)c2ccccc21
Activity [1]: Dose-dependent effect | IC50 ([1]; Homo sapiens, MCF7, 4 h, read-out: IC50): 1190 nM | viability at 4 h, 200 µM [2]: 95% | viability at 1 µM [3]: 47.8% | Activity [4]: 71.74% | Activity [5]: Dose-dependent effect
